Screening results (PubChem)
NOD2 RIPK2 PPI: inhibitors of human NOD2-RIPK2 interaction; O43353; CHO BLA complementation NOD2-RIPK2, CCF4 ratio; inhibition, % at 4.98 µM; actives 0.38% (n = 360,000); in the data active = inhibition above about 21%;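 note: 0% = vehicle only and 100% = reference blocker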
Target sequence (O43353 whole entry, looked up): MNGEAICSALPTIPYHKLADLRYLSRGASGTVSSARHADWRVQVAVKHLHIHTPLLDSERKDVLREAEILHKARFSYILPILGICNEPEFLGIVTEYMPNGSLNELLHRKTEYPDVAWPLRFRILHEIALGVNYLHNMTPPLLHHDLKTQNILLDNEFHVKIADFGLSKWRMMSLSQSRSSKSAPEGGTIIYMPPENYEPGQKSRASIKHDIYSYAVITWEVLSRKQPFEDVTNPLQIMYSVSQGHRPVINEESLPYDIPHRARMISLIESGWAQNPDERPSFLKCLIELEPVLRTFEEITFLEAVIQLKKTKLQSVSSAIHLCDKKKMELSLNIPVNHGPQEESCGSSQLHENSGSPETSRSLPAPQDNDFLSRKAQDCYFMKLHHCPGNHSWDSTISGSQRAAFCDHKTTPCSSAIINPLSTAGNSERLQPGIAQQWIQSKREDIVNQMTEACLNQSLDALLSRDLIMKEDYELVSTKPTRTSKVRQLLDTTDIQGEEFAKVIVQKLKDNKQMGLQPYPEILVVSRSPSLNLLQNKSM
UPR CHOP act: activators of apoptotic arm of unfolded protein response (CHOP); activation, % at 10 µM; AID 449763; actives 0.34% (n = 330,000); CHO-CHOP luciferase reporter, UPR activation, luminescence; percent of tunicamycin response over DMSO baseline;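 active = at 10 µM dose, activation of 40% or more, normalized to positive control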;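 note: 100% = tunicamycin at 10 µg/mL and 0% = DMSO alone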
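Test system: CHO-CHOP cells, stable luciferase reporter of PERK-eIF2a-CHOP signalling | Quantity: 500 CHO-CHOP cells per well | Buffer or medium: F12 plus 10% serum | Compound dosing: 10 µM single point, 0.5% DMSO | Schedule: 6 h compound treatment, 37 °C | Signal: Luciferase luminescence | Control set: Tunicamycin high control, DMSO low control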
XBP1 UPR activ: activators of adaptive arm of unfolded protein response (XBP1) | actives 0.33% (n = 330,000) | CHO-XBP1 luciferase reporter, IRE1-XBP1 UPR activation, luminescence; percent of tunicamycin response, DMSO as zero | activation, % at 20 µM;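 active = versus positive control, 20 µM dose yields 30% or more activation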;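 note: 100% = tunicamycin at 10 µg/mL and 0% = DMSO only wells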
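Assay system: IRE1-XBP1 luciferase reporter CHO line. Input: 1000 cells/well. Buffer or medium: F12 with 10% serum. Doses: 20 µM, 1% DMSO. Times: overnight seeding at 37 °C, 6 h compound treatment at 37 °C. Technique: Steady-Glo luciferase glow luminescence, 10 min after reagent addition.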
TLR9-MyD88 inh: TLR9-MyD88 interaction inhibition. CHO BLA complementation TLR9-MyD88, CCF4 FRET ratio. inhibition, % at 4.98 µM. actives 0.21% (n = 340,000);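 active = inhibition above the mean over all tested compounds plus 3 SD, cut at about 21% in these data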;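 note: 0% = DMSO only wells and 100% = clavulanate BLA inhibitor control wells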
TLR4 MyD88 comp: inhibitors of human TLR4-MyD88 binding. O00206+Q99836. HeLa CL3-4 TLR4/MyD88 BLA complementation, FRET ratio. inhibition, % at 8.4 µM. actives 0.18% (n = 200,000). AID 861; in the data active = inhibition above about 25%;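 note: 0% = vehicle and 100% = reference inhibitor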
CHOP inhibitor: inhibitors of CHOP induction in ER stress response. inhibition, % at 10 µM. actives 3.8% (n = 220,000). CHO-K1 CHOP-promoter luciferase, tunicamycin-induced, 15-18 h;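 active = compounds that reduced the stress-induced luciferase reporter signal by more than about 70% of percent inhibition, limit read from the data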;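 note: 0% = tunicamycin plus vehicle and 100% = wells without tunicamycin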
CHOP inh conf: confirmation of CHOP induction inhibitors | shares compounds with CHOP inhibitor | CHO-CHOP promoter luciferase reporter, tunicamycin-induced, luminescence | inhibition, % at 10 µM | actives 45% (n = 2,100);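 active = mean of three repeat readings of reporter signal inhibition above a set limit, cut at about 70% in these data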;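 note: 0% = tunicamycin plus vehicle and 100% = wells lacking tunicamycin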
The depositor's hits bear a star; x = no result shown. Shown is part of a subset that was picked to be rich in hits.

SMILES | NOD2 RIPK2 PPI | UPR CHOP act | XBP1 UPR activ | TLR9-MyD88 inh | TLR4 MyD88 comp | CHOP inhibitor | CHOP inh conf
O=C(NCc1nc(-c2ccc(C(F)(F)F)cc2)no1)Nc1ccc(OC(F)(F)F)cc1 | -1.1 | 1.4 | -7.1 | x | x | 99.8* | 106.5*
O=C(Cc1csc(Nc2nc(=S)[nH]c3ccccc23)n1)N1CCN(c2cccc(C(F)(F)F)c2)CC1 | -8.2 | 2.3 | 4.5 | -0.6 | -18.1 | 106.8* | 66.1
O=C1c2ccccc2C(=O)c2c1cccc2N(CCO)CCO | -3.1 | -0.3 | -2.6 | -7.0 | x | x | x
CCOC(=O)/C(=C\c1ccc(OC(F)F)cc1)C1=Nn2c(nnc2-c2ccc(Cl)cc2)SC1 | -6.0 | x | x | -0.4 | 13.8 | 107.5* | 120.2*
CC1(C(=O)NS(=O)(=O)c2cccc(F)c2)CCN1C(=O)C1CCCCC1 (configuration not stated) | -1.3 | x | x | x | x | x | x
O=c1[nH]c(NNC(=S)NC2CCCCC2)nc2c1C1(CCCC1)Cc1ccccc1-2 | 5.2 | 1.6 | -0.6 | -9.6 | x | 102.9* | 109.8*
O=C(O)CCCCCN1C(=O)/C(=C/c2cn(-c3ccccc3)nc2-c2cccs2)SC1=S | 0.5 | x | x | 6.8 | x | x | x
CCOC(=O)Cc1nnc2c(Nc3ccc(Cl)cc3)nc3nonc3n12 | 0.2 | 1.3 | 0.2 | -0.1 | 10.5 | 105.2* | 60.7
Cn1c(=O)c2c(SC3CCCC3)nc(CC(C)(C)C)nc2n(C)c1=O | x | x | x | x | 4.7 | x | x
CCCCn1c(NS(=O)(=O)c2ccc(C)cc2)c(S(=O)(=O)c2ccccc2)c2nc3ccccc3nc21 | -5.6 | x | x | 8.8 | -6.2 | 104.2* | 88.7*
CCOC(=O)C1CCCN(S(=O)(=O)c2ccc(Br)s2)C1 (configuration not stated) | -4.5 | -1.2 | 2.7 | -2.5 | -11.8 | 30.5 | x
O=C(Nc1ccc(S(=O)(=O)N2CCOCC2)cc1)c1ccco1 | 9.8 | 0.8 | -0.7 | -9.2 | -12.9 | 66.8 | x
COc1ccc(N2CC(O)=C(c3nc(-c4ccccc4)cs3)C2=N)cc1 | -9.6 | -0.3 | -2.6 | 2.1 | x | 38.8 | x
Clc1nssc1=Nc1ccc(Br)cc1 | -2.3 | x | x | 0.9 | 2.3 | 106.4* | 130.8*
CC1=CC(C)(C)Nc2ccc(OC(=O)CCN3C(=O)c4ccccc4C3=O)cc21 | 17.5 | -5.1 | -7.3 | 1.6 | 2.2 | 108.0* | -219.7
CCN1/C(=C/C(C)=C/c2sc3ccccc3[n+]2CC)Sc2ccccc21 | 4.5 | -8.7 | -11.4 | 1.7 | 5.4 | 110.4* | 141.2*
O=C(NCC1CCCO1)/C(=C\c1ccco1)NC(=O)c1ccc(Cl)cc1 (configuration not stated) | -0.3 | -0.4 | -1.1 | -3.0 | 5.0 | 25.0 | x
CN(CCCn1ccc(N)nc1=O)Cc1ccco1 | -5.3 | x | x | -7.2 | x | x | x
CC1=C(C)CS(=O)N(S(=O)(=O)c2ccccc2)C1 (configuration not stated) | 3.4 | 4.3 | 1.1 | 7.3 | -0.6 | 15.8 | x
CCCCCc1nnc(NC(=O)OCCC)s1 | -8.3 | 9.1 | 2.4 | 5.7 | 7.9 | 14.7 | x
O=c1[nH]c(=S)[nH]c2c1C(c1ccc(F)cc1)OC(CCC(F)(F)F)C2 (configuration not stated) | -4.9 | x | x | x | x | x | x
COC(=O)Cn1c(=NC(=O)c2nc3ccccc3s2)sc2cc(S(N)(=O)=O)ccc21 | -11.8 | 1.7 | 4.4 | -11.3 | -13.3 | 103.6* | -30.3
COc1ccc(NC(=S)N2CCC3CC2c2c(Cl)cccc23)c(OC)c1 (configuration not stated) | 9.4 | x | x | -5.4 | x | x | x
O=S(=O)(Nc1ccc(-c2csc(-c3ccccc3)n2)cc1)c1ccccc1 | -6.5 | 0.7 | 2.0 | 6.1 | 7.8 | 99.8* | 24.5
Cc1cc(C)n(-c2nc3ccccc3nc2N2CCCCCC2)n1 | 4.8 | -1.2 | 0.0 | 5.4 | 1.4 | 96.1* | 36.1
O=c1c(Cl)c(Cl)cnn1Cc1ccccc1Cl | x | x | x | x | 24.2 | 111.3* | 26.0
COc1ccc(/C=N\NC(=O)COc2ccc(C(C)(C)C)cc2)cc1Cn1nc(C)cc1C | -3.7 | 1.6 | -5.4 | 5.2 | 7.4 | 109.7* | 104.2*
